Screening results as filed in PubChem.
CSC inhib: cancer stem cell viability inhibitors, primary screen, luminescence. cancer stem cell-like cells viability. inhibition, % at 7.5 µM. 300,000 compounds, 1.1% hits. AID 2717, 2010; in the data active = inhibition above about 75%; tested in HMLE shEcad cells
SKKanGAS inh: S. pyogenes SKKanGAS growth inhibitors in kanamycin, primary screen, streptokinase expression inhibitor project, SKKanGAS strain, BacTiter-Glo luminescence; 300,000 compounds, 1.3% hits; inhibition, % at 7.5 µM; 6 h;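 active = mean replicate score, as percent of positive control median, at least 50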;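 also: strain carries kanamycin resistance gene driven by streptokinase promoter and grows in 40 µg/ml kanamycin; loss of luminescence reflects streptokinase promoter inhibition or plain growth inhibition; 0% = median of DMSO wells and 100% = positive control at its reference dose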
T cruzi inh: inhibitors of intracellular T. cruzi growth, primary screen, luminescence, NIH3T3 host cells | T. cruzi beta-gal in NIH3T3, 90 h | inhibition, % (test concentration not listed) | 300,000 compounds, 1.4% hits;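 active = mean inhibition across valid replicates above about 55%, limit read from the data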;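 also: signal also drops with host cell toxicity which is not excluded here; 0% = plate median of DMSO wells and 100% = zero luminescence signal; higher percent means less beta-gal luminescence so fewer parasites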
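Assay system: NIH/3T3 host cells with β-galactosidase reporter T. cruzi; input: 5,000 host fibroblasts per well; compound: single 50 nL compound addition per well in DMSO; timing: ≥90 h infection period, 3 h prior cell attachment; measured by: GalScreen β-gal luminescence, detergent lysis, 60 min; evaluation: percent inhibition of parasite-derived β-gal signal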
aSyn 5UTR inh: MLPCN primary screen, SNCA 5' untranslated region. inhibition, % (tested at 7.5 µM). 300,000 compounds, 0.82% hits. AID 1813, 2009. alpha-synuclein 5'UTR reporter, inhibitor activity; in the data active = inhibition above about 60%;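 also: H4 neuroglioblastoma cells stably carrying SNCA 5'UTR luciferase fusion; 0% = DMSO wells and 100% = positive control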
Mdm2 MdmX PPI: inhibitors of human Mdm2-MdmX association, primary screen, cell-based, luminescence, split luciferase, SaOS-2, uHTS | Protein Mdm4 (Homo sapiens) + E3 ubiquitin-protein ligase Mdm2 (Homo sapiens), … | SaOS-2 split-luciferase Mdm2/MdmX complementation | inhibition, % at 8 µM | 330,000 compounds, 3% hits | AID 485346, 2010;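 active = inhibition of at least 50% at 8 µM in the primary screen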
Target sequence (O15151 whole entry, looked up): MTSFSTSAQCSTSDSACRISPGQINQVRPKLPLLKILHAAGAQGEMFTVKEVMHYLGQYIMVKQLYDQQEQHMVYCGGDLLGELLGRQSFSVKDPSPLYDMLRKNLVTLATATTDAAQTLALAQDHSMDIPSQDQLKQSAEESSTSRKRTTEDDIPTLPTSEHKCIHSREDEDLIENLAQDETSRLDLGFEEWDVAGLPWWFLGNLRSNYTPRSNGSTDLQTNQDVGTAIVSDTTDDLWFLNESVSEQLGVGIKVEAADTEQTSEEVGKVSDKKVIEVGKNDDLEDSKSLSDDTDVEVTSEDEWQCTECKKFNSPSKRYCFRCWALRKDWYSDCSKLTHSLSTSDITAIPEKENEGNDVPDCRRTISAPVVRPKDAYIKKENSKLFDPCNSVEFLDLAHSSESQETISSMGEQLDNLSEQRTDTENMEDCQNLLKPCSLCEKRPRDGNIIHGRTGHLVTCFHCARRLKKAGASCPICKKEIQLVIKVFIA
Target sequence (Q00987 whole entry, looked up): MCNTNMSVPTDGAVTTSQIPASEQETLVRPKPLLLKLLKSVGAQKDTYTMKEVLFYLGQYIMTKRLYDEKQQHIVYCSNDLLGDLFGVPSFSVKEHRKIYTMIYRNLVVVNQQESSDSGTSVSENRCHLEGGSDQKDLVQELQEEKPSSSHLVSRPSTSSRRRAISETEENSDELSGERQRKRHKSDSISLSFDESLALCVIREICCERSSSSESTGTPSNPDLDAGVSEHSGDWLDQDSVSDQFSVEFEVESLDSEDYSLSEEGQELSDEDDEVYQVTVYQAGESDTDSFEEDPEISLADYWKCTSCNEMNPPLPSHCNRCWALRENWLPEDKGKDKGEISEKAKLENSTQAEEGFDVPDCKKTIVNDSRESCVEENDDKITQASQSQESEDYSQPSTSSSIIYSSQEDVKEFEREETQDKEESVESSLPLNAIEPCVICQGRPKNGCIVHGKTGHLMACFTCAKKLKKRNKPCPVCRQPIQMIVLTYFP
Mdm2-MdmX conf: Mdm2-MdmX complex disruptors, retested hits, confirmation, luminescence, single concentration; shares compounds with Mdm2 MdmX PPI; Mdm2-MdmX binding, luminescent assay; inhibition, % at 8 µM; 10,000 compounds, 55% hits; AID 489028, 2010; in the data active = inhibition above about 40%
Full FLuc ctr: full-length luciferase signal inhibition, confirmation, counter-screen for Mdm2/MdmX interaction inhibitor project, cell-based, single concentration, SaOS-2 | inhibition, % at 8 µM | 6,200 compounds, 77% hits | SaOS-2 full-length luciferase counterscreen, luminescence | shares compounds with Mdm2 MdmX PPI | AID 504607, 2011;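 active = mean inhibition at 8 µM reaching about 37%, which flags the compound as non-specific, limit read from the data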;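 also: p53-null SaOS-2 cells with luciferase driven by a doxycycline-inducible promoter; compound on cells about two nights before reading with doxycycline added after day one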
* hit, by the source's call; ? = inconclusive; nt = no result shown. In the library only some 5.4% were active in any assay of this set; here they are far more common.

SMILES	CSC inhib	SKKanGAS inh	T cruzi inh	aSyn 5UTR inh	Mdm2 MdmX PPI	Mdm2-MdmX conf	Full FLuc ctr
Cc1ccc2sc(N(CCCN(C)C)C(=O)c3ccc(S(=O)(=O)N(C)C4CCCCC4)cc3)nc2c1C	89*	7	59*	-17	99*	54*	67*
Cc1nc2ccc(NC(=O)c3nn(CC(C)C)c(=O)c4ccccc34)cc2s1	1	2	11	53	77*	86*	51*
CN1CCN(C(=O)C2CCC(=O)N(Cc3cccc(C(F)(F)F)c3)C2)CC1 (stereo unspecified)	-11	-1	-8	5	-4	nt	nt
O=C(CCl)N=c1sccn1Cc1ccc(Cl)cc1Cl	0	-8	99*	-6	100*	100*	54*
Cc1ccn2c(Nc3ccccc3C)c(-c3ccccn3)nc2c1	58	96*	50	45	85*	52*	32
O=C(CSc1cnc2ccccc2n1)c1ccc(F)cc1	12	9	-11	-53	-109	nt	nt
O=C(N[C@@H]1C/C=C\C[C@H](CC(=O)N(CCO)Cc2ccccc2)C(=O)NC[C@@H](c2ccccc2)OC1=O)OCC1c2ccccc2-c2ccccc21	nt	nt	nt	nt	51*	7	nt
N#Cc1c2ccc(O)cc2n2ccccc12	4	9	65*	1	76*	73*	35
O=C(CNc1cc(S(=O)(=O)N2CCOCC2)ccc1NCC1CCCO1)Nc1cccc(F)c1 (stereo unspecified)	nt	6	13	-5	-1	nt	nt
Cc1ccc(NC(=O)c2ccc3c(c2)OCCO3)cc1	4	-2	-6	22	-72	nt	nt
C=Cc1ncc(OC)c2c1[nH]c1ccccc12	40	-7	41	50	100*	59*	22
CCOc1cc([N+](=O)[O-])cc(/C=N/NC(=O)c2c(-c3ccccc3)noc2C)c1O	8	92*	-4	-23	57*	21	nt
CCN(CCn1cccn1)C(=O)C1CCC(=O)N(CCc2cccc(F)c2)C1 (stereo unspecified)	10	-9	-9	-14	27	nt	nt
O=S(=O)(c1ccccc1Br)N(Cc1ccccc1)CC(O)COCc1ccccc1 (stereo unspecified)	nt	nt	nt	nt	11	nt	nt
Cc1c(C(=O)Nc2ccncc2)sc2nc(-c3ccc(F)cc3)cn12	10	-6	29	-28	67*	9	nt
CN(CC(=O)Nc1ccc(F)c(F)c1F)C(=O)/C=C/c1ccc(Cl)cc1	-3	-18	-7	12	-18	nt	nt
COc1ccc(C[C@H]2CN3C(=NC[C@@H]3Cc3ccc(O)cc3)N2CCNC(=O)c2ccc(C)c(Br)c2)cc1	5	4	28	1	53*	26	nt
O=C(Cn1c2ccccc2c(=O)c2ccccc21)N/N=C/c1cc([N+](=O)[O-])ccc1N1CCCCCC1	-3	-4	-21	-21	97*	13	nt
COC(C[C@@H](O)C[C@@H](O)COCc1ccccc1)OC	nt	0	-7	4	4	nt	nt
COC(=O)N1CCc2c(sc(NC(=O)C3=COCCO3)c2C#N)C1	-12	7	-12	-126	56*	75*	66*
FC(F)(F)c1cnc(NNC(=S)Nc2ccc(Cl)cc2)c(Cl)c1	59	16	-5	5	90*	67*	23
COc1ccc(Oc2c(Cl)cnn(-c3ccc(C)cc3)c2=O)cc1	13	0	-16	-40	49	nt	nt
COc1cccc(CNCc2ccco2)c1O	nt	0	-2	-2	1	nt	nt
Cc1cccc(-c2cc3nc4c(c(N5CCOCC5)n3n2)CCCC4)c1	-6	32	43	-114	65*	33	nt
COc1cccc(NC(=O)CN(C)C(=O)C(Sc2ccccc2)c2ccccc2)c1 (stereo unspecified)	nt	nt	nt	nt	-3	nt	nt
SMILES	CSC inhib	SKKanGAS inh	T cruzi inh	aSyn 5UTR inh	Mdm2 MdmX PPI	Mdm2-MdmX conf	Full FLuc ctr
N#CC1=C(N)C(C#N)(C#N)C(c2cccnc2)C2CC(c3ccccc3)CC=C12 (stereo unspecified)	7	-3	-3	10	62*	61*	23
Cc1ccc(-n2ncc(C(=O)Nc3cc(Cl)ccc3Cl)c2C2CCNCC2)cc1	17	6	26	-20	37	nt	nt
COc1ccc(OC)c(N/C=C/C(=O)c2ccccc2)c1	3	-4	-10	83*	58*	62*	155*
O=C(ONC1=NCCCCC1)c1cccc([N+](=O)[O-])c1	-6	7	17	35	56*	18	nt
Cc1[nH]c(-c2ccc(F)cc2)cc1C(=O)N1CCN(c2ccccc2F)CC1	5	46	13	19	24	nt	nt
CCc1ccc(CN2CCC(C(=O)Nc3ccc(Oc4ccccc4)nc3)CC2)o1	2	-5	-17	14	-3	nt	nt
CCc1cc2ccc(OC)cc2nc1SCC(=O)Nc1cc(C)on1	-6	-1	15	14	50*	32	nt
Nc1nsc2ccccc12	-8	-5	?	-35	61*	26	nt
COc1cccc(CNC(=O)CCSCc2ccccc2F)c1	-10	-3	-16	13	-3	nt	nt
Cc1onc(-c2ccccc2)c1C(=O)OCCOc1cccc(Cl)c1	74	3	14	-70	52*	62*	64*
Cc1ccc(C)c(Nc2cc(C)nc(-c3ccccc3O)n2)c1	73	8	3	10	59*	62*	49*
CCOc1ccc(C(=O)NC(C(=O)N2CCC2)C(C)C)cc1 (stereo unspecified)	nt	nt	nt	nt	6	nt	nt
Nc1nonc1-n1nnc(C(=O)N/N=C/c2ccc(OCc3ccccc3)cc2)c1COc1ccc(F)cc1	26	-8	21	-96	61*	40*	105*
CCC(=O)OCCNc1cc(Sc2nc3ccccc3[nH]2)c2nonc2c1[N+](=O)[O-]	27	nt	nt	nt	nt	nt	nt
COc1ccc(-c2nn(-c3ccccc3)cc2/C=N/N2C(=O)CSC2=S)cc1	108*	-9	-19	-83	97*	31	nt
